Reference: ChEMBL document CHEMBL3259728, “Design, synthesis and biological evaluation of some novel substituted quinazolines as antitumor agents” (2014)

Key:
Type in all cases: functional
MCF7 [1] = assay: Growth inhibition of human MCF7 cells assessed as cell growth at 10^-5 M after 48 hrs by SRB assay; conditions: MCF7, 48 h, read-out: Activity
NCI-H23 = assay: Growth inhibition of human NCI-H23 cells assessed as cell growth at 10^-4 M after 48 hrs by SRB assay; conditions: NCI-H23, 48 h, read-out: Activity
SR = assay: Growth inhibition of human SR cells assessed as cell growth at 10^-7 M after 48 hrs by SRB assay; conditions: read-out: Activity
M14 = assay: Cytotoxicity against human M14 cells after 48 hrs by SRB assay; conditions: M14, 48 h
How it was run: (§1)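 NCI 60-cell-line panel of human tumour lines from nine cancer types. Continuous 48 h exposure at five 10-fold dilutions from 10^-4 to 10^-8 M, with 5-FU as positive control. SRB protein stain read spectrophotometrically at time zero, untreated control and each concentration. GI50, TGI and LC50 were derived from the [(Ti−Tz)/(C−Tz)]×100 growth relations, and out-of-range values are given as > or < the tested limits.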

MDA-MB-435 [2] = assay: Growth inhibition of human MDA-MB-435 cells assessed as cell growth at 10^-8 M after 48 hrs by SRB assay; conditions: MDA-MB-435, 48 h, read-out: Activity
NCI-H322M = assay: Growth inhibition of human NCI-H322M cells assessed as cell growth at 10^-4 M after 48 hrs by SRB assay; conditions: read-out: Activity
[3] = Growth inhibition of human OVCAR3 cells assessed as cell growth at 10^-6 M after 48 hrs by SRB assay; conditions: OVCAR-3, 48 h, read-out: Activity
CCRF-CEM = assay: Growth inhibition of human CCRF-CEM cells assessed as cell growth at 10^-6 M after 48 hrs by SRB assay; conditions: read-out: Activity
How it was run: (§2)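 Five-dose NCI panel protocol. Each dose (10^-4 to 10^-8 M, 10-fold steps) was given as 48 h continuous exposure, and protein was measured by SRB staining. Percentage growth at each level is [(Ti−Tz)/(C−Tz)]×100, where Tz is time-zero absorbance and C is untreated control.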

HOP-62 = assay: Cytotoxicity against human HOP62 cells after 48 hrs by SRB assay; conditions: HOP-62, 48 h; how it was run: as §1
[4] = Growth inhibition of human Hs578T cells assessed as cell growth at 10^-7 M after 48 hrs by SRB assay; conditions: Hs-578T, read-out: Activity
SK-MEL-5 = assay: Cytotoxicity against human SK-MEL-5 cells after 48 hrs by SRB assay; conditions: SK-MEL-5, 48 h; how it was run: as §1
MCF7 [5] = assay: Growth inhibition of human MCF7 cells assessed as cell growth at 10^-8 M after 48 hrs by SRB assay; conditions: MCF7, 48 h, read-out: Activity
MDA-MB-468 = assay: Growth inhibition of human MDA-MB-468 cells assessed as cell growth at 10^-8 M after 48 hrs by SRB assay; conditions: MDA-MB-468, 48 h, read-out: Activity
SN12C = assay: Cytotoxicity against human SN12C cells after 48 hrs by SRB assay; how it was run: as §1
IGROV-1 = assay: Growth inhibition of human IGROV1 cells assessed as cell growth at 10^-6 M after 48 hrs by SRB assay; conditions: IGROV-1, 48 h, read-out: Activity
[6] = Growth inhibition of human UO31 cells assessed as cell growth at 10^-8 M after 48 hrs by SRB assay; conditions: UO-31, 48 h, read-out: Activity
[7] = Growth inhibition of human OVCAR4 cells assessed as cell growth at 10^-4 M after 48 hrs by SRB assay; conditions: OVCAR-4, 48 h, read-out: Activity
[8] = Growth inhibition of human HOP92 cells assessed as cell growth at 10^-8 M after 48 hrs by SRB assay; conditions: HOP-92, 48 h, read-out: Activity
COLO 205 = assay: Growth inhibition of human COLO205 cells assessed as cell growth at 10^-4 M after 48 hrs by SRB assay; conditions: COLO 205, 48 h, read-out: Activity; how it was run: as §2
DU-145 = assay: Growth inhibition of human DU145 cells assessed as cell growth at 10^-6 M after 48 hrs by SRB assay; conditions: DU-145, 48 h, read-out: Activity
KM12 = assay: Growth inhibition of human KM12 cells assessed as cell growth at 10^-8 M after 48 hrs by SRB assay; conditions: KM12, 48 h, read-out: Activity
SW-620 [9] = assay: Growth inhibition of human SW620 cells assessed as cell growth at 10^-7 M after 48 hrs by SRB assay; conditions: SW-620, 48 h, read-out: Activity
HT-29 = assay: Growth inhibition of human HT-29 cells assessed as cell growth at 10^-4 M after 48 hrs by SRB assay; conditions: HT-29, 48 h, read-out: Activity
ACHN = assay: Growth inhibition of human ACHN cells assessed as cell growth at 10^-4 M after 48 hrs by SRB assay; conditions: read-out: Activity; how it was run: as §2
[10] = Growth inhibition of human NCI-ADR-RES cells assessed as cell growth at 10^-4 M after 48 hrs by SRB assay; conditions: read-out: Activity
MDA-MB-435 [11] = assay: Cytotoxicity against human MDA-MB-435 cells after 48 hrs by SRB assay; conditions: MDA-MB-435, 48 h; how it was run: as §1
SNB-19 = assay: Cytotoxicity against human SNB19 cells after 48 hrs by SRB assay; conditions: SNB-19, 48 h; how it was run: as §1
[12] = Growth inhibition of human HCT15 cells assessed as cell growth at 10^-5 M after 48 hrs by SRB assay; conditions: HCT-15, 48 h, read-out: Activity
SW-620 [13] = assay: Growth inhibition of human SW620 cells assessed as cell growth at 10^-6 M after 48 hrs by SRB assay; conditions: SW-620, 48 h, read-out: Activity
[14] = read-out: LC50 (the source's name)
[15] = read-out: pLC50 (the source's name) (converted)

Which results are given for Cc1ccc(-c2nc3ccc(Cl)cc3c(=O)n2/N=C/c2ccccc2)cc1?
growth at 10 µM (MCF7 [1]): 59%; growth at 100 µM (NCI-H23): 51%; growth at 0.1 µM (SR): 93%; GI50 (M14; read-out: GI50): 56.2 µM; CC50 (M14; [14]): > 100 µM; TGI (M14; read-out: TGI): > 100 µM; GI50 (M14; read-out: pGI50 (converted)): 56.2 µM; CC50 (M14; [15]): > 100 µM; TGI (M14; read-out: pTGI): > 100 µM; growth at 0.01 µM (MDA-MB-435 [2]): 98%; growth at 100 µM (NCI-H322M): 42%; growth at 1 µM [3]: 94%; growth at 1 µM (CCRF-CEM): 88%; GI50 (HOP-62; read-out: GI50): 1980 nM; CC50 (HOP-62; [14]): 31.8 µM; TGI (HOP-62; read-out: TGI): 5.09 µM; GI50 (HOP-62; read-out: pGI50 (converted)): 2000 nM; CC50 (HOP-62; [15]): 31.6 µM; TGI (HOP-62; read-out: pTGI (converted)): 5.13 µM; growth at 0.1 µM [4]: 90%; GI50 (SK-MEL-5; read-out: GI50): 20 µM; CC50 (SK-MEL-5; [14]): > 100 µM; TGI (SK-MEL-5; read-out: TGI): > 100 µM; GI50 (SK-MEL-5; read-out: pGI50 (converted)): 20 µM; CC50 (SK-MEL-5; [15]): > 100 µM; TGI (SK-MEL-5; read-out: pTGI): > 100 µM; growth at 0.01 µM (MCF7 [5]): 93%; growth at 0.01 µM (MDA-MB-468): 91%; GI50 (SN12C; read-out: GI50): 11.8 µM; CC50 (SN12C; [14]): > 100 µM; TGI (SN12C; read-out: TGI): > 100 µM; GI50 (SN12C; read-out: pGI50 (converted)): 11.7 µM; CC50 (SN12C; [15]): > 100 µM; TGI (SN12C; read-out: pTGI): > 100 µM; growth at 1 µM (IGROV-1): 71%; growth at 0.01 µM [6]: 77%; growth at 100 µM [7]: 26%; growth at 0.01 µM [8]: 93%; growth at 100 µM (COLO 205): 38%; growth at 1 µM (DU-145): 96%; growth at 0.01 µM (KM12): 95%; growth at 0.1 µM (SW-620 [9]): 93%; growth at 100 µM (HT-29): 45%; growth at 100 µM (ACHN): 6%; growth at 100 µM [10]: 36%; GI50 (MDA-MB-435 [11]; read-out: GI50): > 100 µM; CC50 (MDA-MB-435 [11]; [14]): > 100 µM; TGI (MDA-MB-435 [11]; read-out: TGI): > 100 µM; GI50 (MDA-MB-435 [11]; read-out: pGI50 (converted)): > 100 µM; CC50 (MDA-MB-435 [11]; [15]): > 100 µM; TGI (MDA-MB-435 [11]; read-out: pTGI): > 100 µM; GI50 (SNB-19; read-out: GI50): 5 µM; CC50 (SNB-19; [14]): > 100 µM; TGI (SNB-19; read-out: TGI): > 100 µM; GI50 (SNB-19; read-out: pGI50 (converted)): 5.01 µM; CC50 (SNB-19; [15]): > 100 µM; TGI (SNB-19; read-out: pTGI): > 100 µM; growth at 10 µM [12]: 79%; growth at 1 µM (SW-620 [13]): 89%
